Values after ≈ are worked out from the molar mass of the structure shown.
Assays:
Escherichia coli [1] = test: Antibacterial activity against Escherichia coli L58058.1 expressing ANT2''-1A after 24 hrs by geometric microdilution method; type: functional; conditions: L58058.1, 24 h
Escherichia coli [2] = test: Antibacterial activity against Escherichia coli PAZ505H8101 expressing AAC6'-1B after 24 hrs by geometric microdilution method; type: functional; conditions: PAZ505H8101, 24 h
Klebsiella pneumoniae = test: Antibacterial activity against Klebsiella pneumoniae ATCC 700603 after 24 hrs by geometric microdilution method; type: functional; conditions: ATCC 700603, 24 h
Pseudomonas aeruginosa [3] = test: Antibacterial activity against Pseudomonas aeruginosa PA22 (PT629) expressing MexXY after 24 hrs by geometric microdilution method; type: functional
Pseudomonas aeruginosa [4] = test: Antibacterial activity against Pseudomonas aeruginosa F03 expressing AAC6'-2A after 24 hrs by geometric microdilution method; type: functional; conditions: F03, 24 h
Pseudomonas aeruginosa [5] = test: Antibacterial activity against Pseudomonas aeruginosa ATCC 27853 after 24 hrs by geometric microdilution method; type: functional; conditions: ATCC 27853, 24 h
Acinetobacter lwoffii [6] = test: Antibacterial activity against Acinetobacter lwoffii AI.88-483 expressing APH3'-6A after 24 hrs by geometric microdilution method; type: functional; conditions: AI.88-483, 24 h
Acinetobacter lwoffii [7] = test: Antibacterial activity against Acinetobacter lwoffii ATCC 17925 after 24 hrs by geometric microdilution method; type: functional; conditions: ATCC 17925, 24 h
Staphylococcus aureus [8] = test: Antibacterial activity against vancomycin-resistant Staphylococcus aureus VRS2 after 24 hrs by geometric microdilution method; type: functional; conditions: VRS2, 24 h
Method in brief: (§1)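 Broth cultures were incubated in plates at 37 °C, and growth was read as absorbance at 650 nm after 1, 4, 7 and 24 h. Ampicillin (16 mg/L) was the positive control and DMSO the negative control. Each MIC (μg/mL) is the average of at least three determinations.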

Staphylococcus aureus [9] = test: Antibacterial activity against healthcare-acquired methicillin-resistant Staphylococcus aureus ATCC 33592 after 24 hrs by geometric microdilution method; type: functional; conditions: ATCC 33592, 24 h; method in brief: as §1
Staphylococcus aureus [10] = test: Antibacterial activity against Staphylococcus aureus expressing aminoglycoside-[…] after 24 hrs by geometric microdilution method; type: functional; method in brief: as §1
Staphylococcus aureus [11] = test: Antibacterial activity against Staphylococcus aureus expressing aminoglycoside-3'-O-phosphoryltransferase after 24 hrs by geometric microdilution method; type: functional; method in brief: as §1
Staphylococcus aureus [12] = test: Antibacterial activity against Staphylococcus aureus expressing aminoglycoside-6'-N-acetyltransferase/2''-O-phosphoryltransferase after 24 hrs by geometric microdilution method; type: functional; method in brief: as §1
Staphylococcus aureus [13] = test: Antibacterial activity against 14- and 15-membered macrolide-resistant Staphylococcus aureus expressing MsrA efflux pump after 24 hrs by geometric microdilution method; type: functional; method in brief: as §1
Staphylococcus aureus [14] = test: Antibacterial activity against fluoroquinolone-resistant Staphylococcus aureus 1199B expressing NorA efflux pump after 24 hrs by geometric microdilution method; type: functional; method in brief: as §1
Escherichia coli [15] = test: microbe, parasite or virus in culture; conditions: ATCC 25922, 24 h
Staphylococcus aureus [16] = test: microbe, parasite or virus in culture; conditions: ATCC 25923, 24 h
[17] = Ratio of cytotoxicity against murine J774 cells to antibacterial activity against vancomycin-resistant Staphylococcus aureus VRS2; type: toxicity, cell-based; conditions: mouse
[18] = Ratio of cytotoxicity against murine J774 cells to antibacterial activity against healthcare-acquired methicillin-resistant Staphylococcus aureus ATCC 33592; type: toxicity, cell-based; conditions: mouse
[19] = Cytotoxicity against murine J774 cells assessed as cell viability at 10 uM after 24 hrs by MTT assay relative to control; type: cell-based; conditions: mouse, read-out: Activity
Method in brief: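 Murine J774 macrophages were exposed for 24 h to compounds at 10 μM, then incubated 1 h with 0.2 mg/mL MTT. Viability was read from mitochondrial reduction of MTT to purple formazan, expressed as percent viability, and averaged over three experiments.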

[20] = Ratio of cytotoxicity against murine J774 cells to antibacterial activity against Pseudomonas aeruginosa PA22 (PT629) expressing MexXY; type: toxicity, cell-based; conditions: mouse
[21] = Ratio of cytotoxicity against murine J774 cells to antibacterial activity against Pseudomonas aeruginosa F03 expressing AAC6'-2A; type: toxicity, cell-based; conditions: mouse
[22] = Ratio of cytotoxicity against murine J774 cells to antibacterial activity against Pseudomonas aeruginosa ATCC 27853; type: toxicity, cell-based; conditions: mouse

| SMILES | MIC (Escherichia coli [1]) | MIC (Escherichia coli [2]) | MIC (Klebsiella pneumoniae) | MIC (Pseudomonas aeruginosa [3]) | MIC (Pseudomonas aeruginosa [4]) | MIC (Pseudomonas aeruginosa [5]) | MIC (Acinetobacter lwoffii [6]) | MIC (Acinetobacter lwoffii [7]) | MIC (Staphylococcus aureus [8]) | MIC (Staphylococcus aureus [9]) | MIC (Staphylococcus aureus [10]) | MIC (Staphylococcus aureus [11]) | MIC (Staphylococcus aureus [12]) | MIC (Staphylococcus aureus [13]) | MIC (Staphylococcus aureus [14]) | MIC (Escherichia coli [15]) | MIC (Staphylococcus aureus [16]) | selectivity ratio [17] | viability at 24 h, 10 µM [19] | further results |
| --- | --- | --- | --- | --- | --- | --- | --- | --- | --- | --- | --- | --- | --- | --- | --- | --- | --- | --- | --- | --- |
| N[C@H]1[C@@H](O[C@H]2[C@H](O)[C@@H](OCc3cccc4ccccc34)[C@H](N)C[C@@H]2N)O[C@H](CO)[C@@H](OCc2cccc3ccccc23)[C@@H]1OCc1cccc2ccccc12 | 16 mg/L (≈ 21.5 µM) | 16 mg/L (≈ 21.5 µM) | 128 mg/L (≈ 172 µM) | 32 mg/L (≈ 43 µM) | 32 mg/L (≈ 43 µM) | 32 mg/L (≈ 43 µM) | 128 mg/L (≈ 172 µM) | 1 mg/L (≈ 1.34 µM) | 32 mg/L (≈ 43 µM) | 32 mg/L (≈ 43 µM) | 16 mg/L (≈ 21.5 µM) | 4 mg/L (≈ 5.38 µM) | 8 mg/L (≈ 10.8 µM) | 8 mg/L (≈ 10.8 µM) | 8 mg/L (≈ 10.8 µM) | 16 mg/L (≈ 21.5 µM) | 2 mg/L (≈ 2.69 µM) |  |  |  |
| NC[C@@H]1O[C@H](O[C@H]2[C@@H](O)[C@H](O[C@@H]3[C@@H](O)[C@H](N)C[C@H](N)[C@H]3O[C@H]3O[C@H](CN)[C@@H](O)[C@H](O)[C@H]3N)O[C@@H]2CO)[C@H](N)[C@@H](O)[C@@H]1O [FRAMYCETIN] | 1 mg/L (≈ 1.63 µM) | 4 mg/L (≈ 6.51 µM) | 16 mg/L (≈ 26 µM) | 32 mg/L (≈ 52.1 µM) | 128 mg/L (≈ 208 µM) | 64 mg/L (≈ 104 µM) | > 128 mg/L | 0.5 mg/L (≈ 0.813 µM) | 128 mg/L (≈ 208 µM) | > 128 mg/L | 32 mg/L (≈ 52.1 µM) | > 128 mg/L | 1 mg/L (≈ 1.63 µM) | 2 mg/L (≈ 3.25 µM) | 1 mg/L (≈ 1.63 µM) | 2 mg/L (≈ 3.25 µM) | 2 mg/L (≈ 3.25 µM) |  |  |  |
| NC[C@H]1O[C@H](O[C@H]2[C@H](O)[C@@H](OCCCc3ccc4ccccc4c3)[C@H](N)C[C@@H]2N)[C@H](N)[C@@H](OCCCc2ccc3ccccc3c2)[C@@H]1O | 16 mg/L (≈ 24.3 µM) | 8 mg/L (≈ 12.1 µM) |  | 16 mg/L (≈ 24.3 µM) | 16 mg/L (≈ 24.3 µM) | 4 mg/L (≈ 6.07 µM) |  |  | 1 mg/L (≈ 1.52 µM) | 2 mg/L (≈ 3.04 µM) | 1 mg/L (≈ 1.52 µM) | 1 mg/L (≈ 1.52 µM) | 2 mg/L (≈ 3.04 µM) | 0.5 mg/L (≈ 0.759 µM) | 2 mg/L (≈ 3.04 µM) | 16 mg/L (≈ 24.3 µM) | 2 mg/L (≈ 3.04 µM) | 11 | 90% | selectivity ratio [18]: 5.5 |
| CCCCCCCCCO[C@@H]1[C@@H](N)[C@@H](O[C@H]2[C@H](O)[C@@H](OCCCCCCCCC)[C@H](N)C[C@@H]2N)O[C@H](CN)[C@H]1O | 4 mg/L (≈ 6.96 µM) | 2 mg/L (≈ 3.48 µM) |  | 4 mg/L (≈ 6.96 µM) | 4 mg/L (≈ 6.96 µM) | 4 mg/L (≈ 6.96 µM) |  |  | 2 mg/L (≈ 3.48 µM) | 4 mg/L (≈ 6.96 µM) | 4 mg/L (≈ 6.96 µM) | 2 mg/L (≈ 3.48 µM) | 4 mg/L (≈ 6.96 µM) | 4 mg/L (≈ 6.96 µM) | 8 mg/L (≈ 13.9 µM) | 4 mg/L (≈ 6.96 µM) | 2 mg/L (≈ 3.48 µM) | > 5 | 75% | selectivity ratio [20]: 2.5; selectivity ratio [21]: 2.5; selectivity ratio [22]: 2.5 |
| NC[C@H]1O[C@H](O[C@H]2[C@H](O)[C@@H](OCc3cccc4ccccc34)[C@H](N)C[C@@H]2N)[C@H](N)[C@@H](OCc2cccc3ccccc23)[C@@H]1OCc1cccc2ccccc12 | 16 mg/L (≈ 21.5 µM) | 2 mg/L (≈ 2.69 µM) | 128 mg/L (≈ 172 µM) | 8 mg/L (≈ 10.8 µM) | 8 mg/L (≈ 10.8 µM) | 8 mg/L (≈ 10.8 µM) | 128 mg/L (≈ 172 µM) | 2 mg/L (≈ 2.69 µM) | 16 mg/L (≈ 21.5 µM) | 4 mg/L (≈ 5.38 µM) | 4 mg/L (≈ 5.38 µM) | 2 mg/L (≈ 2.69 µM) | 4 mg/L (≈ 5.38 µM) | 2 mg/L (≈ 2.69 µM) | 4 mg/L (≈ 5.38 µM) | 8 mg/L (≈ 10.8 µM) | 1 mg/L (≈ 1.35 µM) |  |  |  |
| NC[C@H]1O[C@H](O[C@H]2[C@H](O)[C@@H](OCCCCc3ccc4ccccc4c3)[C@H](N)C[C@@H]2N)[C@H](N)[C@@H](OCCCCc2ccc3ccccc3c2)[C@@H]1O | 8 mg/L (≈ 11.6 µM) | 4 mg/L (≈ 5.82 µM) | 32 mg/L (≈ 46.6 µM) | 8 mg/L (≈ 11.6 µM) | 8 mg/L (≈ 11.6 µM) | 4 mg/L (≈ 5.82 µM) | 64 mg/L (≈ 93.2 µM) | 4 mg/L (≈ 5.82 µM) | 2 mg/L (≈ 2.91 µM) | 2 mg/L (≈ 2.91 µM) | 1 mg/L (≈ 1.46 µM) | 1 mg/L (≈ 1.46 µM) | 2 mg/L (≈ 2.91 µM) | 0.25 mg/L (≈ 0.364 µM) | 2 mg/L (≈ 2.91 µM) | 8 mg/L (≈ 11.6 µM) | 2 mg/L (≈ 2.91 µM) | > 5 | 80% |  |

— ChEMBL document CHEMBL2429794, “Tuning the antibacterial activity of amphiphilic neamine derivatives and comparison to paromamine homologues” (J Med Chem, 2013)
